Activity data for one compound are collected here from ChEMBL document CHEMBL3352343, “Structure-activity relationships of oxysterol-derived pharmacological chaperones for Niemann-Pick type C1 protein” (Bioorg Med Chem Lett, 2014).

Structures are written as SMILES.

The assay deals with T1, NPC1-like intracellular cholesterol transporter 1 (Homo sapiens), Q9UHC9 [I1061T].
T1 sequence (whole entry): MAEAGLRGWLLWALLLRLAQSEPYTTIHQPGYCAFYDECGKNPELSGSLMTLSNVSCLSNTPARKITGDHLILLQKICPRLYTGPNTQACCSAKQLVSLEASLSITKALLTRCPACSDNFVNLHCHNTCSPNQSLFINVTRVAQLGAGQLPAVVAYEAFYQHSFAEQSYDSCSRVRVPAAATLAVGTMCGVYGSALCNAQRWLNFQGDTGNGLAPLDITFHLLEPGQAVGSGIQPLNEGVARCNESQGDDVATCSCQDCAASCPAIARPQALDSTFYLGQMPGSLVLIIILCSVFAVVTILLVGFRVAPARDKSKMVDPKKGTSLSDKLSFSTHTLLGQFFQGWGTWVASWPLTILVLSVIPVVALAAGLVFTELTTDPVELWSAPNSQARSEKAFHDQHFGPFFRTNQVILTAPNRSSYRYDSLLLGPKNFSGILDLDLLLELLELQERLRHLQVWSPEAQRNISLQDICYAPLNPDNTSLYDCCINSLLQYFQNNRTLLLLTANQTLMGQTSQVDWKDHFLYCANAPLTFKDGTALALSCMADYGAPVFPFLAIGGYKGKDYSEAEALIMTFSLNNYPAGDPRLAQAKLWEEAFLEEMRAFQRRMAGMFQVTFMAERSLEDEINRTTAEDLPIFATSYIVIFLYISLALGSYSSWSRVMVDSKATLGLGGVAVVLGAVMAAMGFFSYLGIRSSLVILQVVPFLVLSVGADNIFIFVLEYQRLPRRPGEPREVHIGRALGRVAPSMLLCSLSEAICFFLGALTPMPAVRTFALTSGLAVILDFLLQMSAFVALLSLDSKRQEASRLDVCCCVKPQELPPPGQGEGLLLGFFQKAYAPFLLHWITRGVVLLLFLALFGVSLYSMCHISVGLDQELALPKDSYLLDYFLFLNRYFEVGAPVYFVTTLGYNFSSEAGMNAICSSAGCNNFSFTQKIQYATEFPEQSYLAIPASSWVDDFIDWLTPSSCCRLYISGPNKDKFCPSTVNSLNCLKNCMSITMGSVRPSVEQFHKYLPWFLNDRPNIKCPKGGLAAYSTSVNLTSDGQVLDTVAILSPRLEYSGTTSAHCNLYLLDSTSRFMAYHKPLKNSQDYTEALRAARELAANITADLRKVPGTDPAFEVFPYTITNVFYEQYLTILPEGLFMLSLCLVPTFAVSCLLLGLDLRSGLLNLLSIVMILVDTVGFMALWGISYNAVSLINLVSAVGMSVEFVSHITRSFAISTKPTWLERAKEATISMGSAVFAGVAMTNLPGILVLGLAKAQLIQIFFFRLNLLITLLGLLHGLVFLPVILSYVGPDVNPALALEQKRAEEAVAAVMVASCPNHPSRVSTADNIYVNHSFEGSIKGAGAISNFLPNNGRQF
Kind of assay: Binding affinity to FLAG/tGFP-tagged NPC1 I1061T mutant (unknown origin) expressed in HEK293 cells assessed as localization after 24 hrs by fluorescence microscopy. The class given is cell-based. The procedure, abridged: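 HEK293 cells stably expressing NPC1 I1061T-tGFP were exposed to compound for 24 h, fixed, and nuclei stained with Hoechst 33342. In the images, each cell was scored by tGFP pattern: ER 0, mixed ER+vesicle 0.5, vesicular 1. Scores were averaged to give the vesicular-localization percentage, and EC50 was taken from concentration-response. Data are mean ± standard deviation of three independent experiments.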

`C[C@H](CCCC(C)(C)O)[C@H]1CC[C@H]2[C@@H]3CC=C4C[C@@H](O)CC[C@]4(C)[C@H]3CC[C@]12C`: the Activity entry is “Dose-dependent effect”.
